SMILES strings stand for the structures. Active and inactive are the calls of the source. The rule behind the calls is not given here.

The source of these data is ChEMBL document CHEMBL4422635, “Structure-Based Discovery of a Subtype-Selective Inhibitor Targeting a Transient Receptor Potential Vanilloid Channel” (J Med Chem, 2019).

This test concerns T1, Transient receptor potential cation channel subfamily V member 2 (Mus musculus), Q9WTR1 [Q525E].
T1 sequence (whole entry): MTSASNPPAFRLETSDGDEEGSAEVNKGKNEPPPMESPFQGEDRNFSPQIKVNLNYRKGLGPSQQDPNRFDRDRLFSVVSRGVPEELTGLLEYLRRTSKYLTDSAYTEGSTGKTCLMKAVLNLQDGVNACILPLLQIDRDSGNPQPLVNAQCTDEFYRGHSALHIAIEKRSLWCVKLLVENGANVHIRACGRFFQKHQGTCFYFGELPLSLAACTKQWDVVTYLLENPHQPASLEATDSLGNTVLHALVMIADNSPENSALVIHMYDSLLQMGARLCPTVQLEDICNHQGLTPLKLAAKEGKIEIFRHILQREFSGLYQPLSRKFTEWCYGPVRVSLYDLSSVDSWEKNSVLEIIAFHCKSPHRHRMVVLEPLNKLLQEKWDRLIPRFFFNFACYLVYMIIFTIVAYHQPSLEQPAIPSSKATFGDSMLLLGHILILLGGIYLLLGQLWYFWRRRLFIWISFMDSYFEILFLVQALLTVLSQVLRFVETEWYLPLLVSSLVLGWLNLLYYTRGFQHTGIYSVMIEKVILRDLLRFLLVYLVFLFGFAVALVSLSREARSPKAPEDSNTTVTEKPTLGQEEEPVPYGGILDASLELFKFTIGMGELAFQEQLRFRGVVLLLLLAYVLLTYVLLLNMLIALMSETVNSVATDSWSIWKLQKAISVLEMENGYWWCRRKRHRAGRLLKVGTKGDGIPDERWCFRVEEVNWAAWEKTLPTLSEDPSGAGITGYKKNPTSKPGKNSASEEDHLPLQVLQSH
Put plainly: Antagonist activity at mouse TRPV2 Q525E mutant expressed in HEK293T cells assessed as inhibition of 2-APB evoked currents at -60 mV holding potential by whole-cell patch clamp assay. It counts as cell-based. The gist of the method: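 Whole-cell voltage clamp of transiently transfected HEK293T cells co-expressing GFP, recorded 36-96 h post-transfection. Hold -60 mV; pipettes 3-7 MΩ. Bath 165 mM NaCl, 10 mM HEPES pH 7.3; pipette 140 mM KCl, 10 mM HEPES pH 7.3. Room temperature (~25 °C). IC50 from Hill fits of I/I0, the current ratio after vs before inhibitor; mean ± SEM.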
On the technique in general: In patch-clamp work, channel activity is measured electrically.

Take `CCCN(C)c1cc(C(F)(F)F)nc(SCCC(=O)NCc2ccco2)n1`: the inhibition result is “inactive”.
